Source: PubChem
KCNQ1 act – potentiates or activates the human KCNQ1 potassium channel | B-score at 10 µM | P51787 | AID 2648 | 0.35% of 310,000 active | CHO-K1 KCNQ1, thallium flux FluxOR fluorescence; stronger effect = higher value;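 active = fluorescence ratio B-score, a plate-corrected score, at least three library SD, with initial intensity B-score within 5 SD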
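Assay system: stable KCNQ1 CHO-K1 line; medium: assay buffer, equal DMSO in all wells; timing: 90 min dye loading and 20 min compound exposure, both at room temperature; technique: kinetic FluxOR thallium fluorescence, 10-s 1-Hz baseline, 110-s post-stimulus read; read-out basis: B score of baseline-normalized fluorescence ratio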
KCNQ1 inh – inhibitors of human KCNQ1 potassium channel | P51787 | 1.3% of 310,000 active | CHO-K1 KCNQ1, FluxOR thallium flux fluorescence; stronger effect = higher value | B-score at 10 µM;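 active = compounds whose thallium flux B-score, printed positive for inhibition, exceeds three library SD while starting fluorescence stays within three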;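 note: channel opened by potassium depolarization with thallium stimulus after 20 min compound exposure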
hERG rescue – shields human hERG channel from block by proarrhythmic agents; 0.51% of 310,000 active; activation (rescue from dofetilide block), less the hit threshold, % at 10 µM; Q12809; CHO-hERG, FluxOR thallium flux, dofetilide IC70 present;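 active = activation above the mean of controls blocked by dofetilide plus 5 SD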;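 note: thallium influx through hERG after potassium depolarization seen as dye fluorescence rise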
KCNK9 block – human KCNK9 channel inhibition; Q9NPC2; HEK293 KCNK9, FluxOR thallium flux fluorescence; stronger effect = lower value; B-score at 10 µM; 1.2% of 310,000 active; AID 488922;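 active = ratio B-score over 3 SD below the library mean, with starting fluorescence within 5 SD of its mean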;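 note: negative B-score means less thallium flux so channel inhibition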
Target sequence (Q9NPC2 whole entry, looked up): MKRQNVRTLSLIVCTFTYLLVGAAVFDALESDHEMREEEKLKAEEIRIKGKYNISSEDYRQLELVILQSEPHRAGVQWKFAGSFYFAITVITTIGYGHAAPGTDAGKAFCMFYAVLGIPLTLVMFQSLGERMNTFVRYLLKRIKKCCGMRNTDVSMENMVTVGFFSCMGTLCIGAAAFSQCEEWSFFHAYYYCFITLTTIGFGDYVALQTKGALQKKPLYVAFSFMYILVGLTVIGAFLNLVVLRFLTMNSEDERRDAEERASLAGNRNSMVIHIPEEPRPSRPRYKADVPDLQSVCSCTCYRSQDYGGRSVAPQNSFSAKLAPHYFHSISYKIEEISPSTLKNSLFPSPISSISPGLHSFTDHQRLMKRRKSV
Cl transport mod – KCC2 (human) Cl- transport modulation; Q9H2X9; KCC2 cells, thallium flux FluoZin-2 fluorescence; B-score of Tl+ flux slope (higher = more flux/activation; lower = inhibition) at 10 µM; 2.2% of 190,000 active;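 active = thallium flux slope and its plate-corrected score both differing from the plate sample mean at a set confidence after two filtering rounds, in either direction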;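 note: slope of fluorescence scaled to starting intensity during 10 to 20 s after thallium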
KCNK3 inh – human KCNK3 channel inhibition, primary screen; O14649; B-score at 10 µM; 0.84% of 340,000 active; CHO-KCNK3 thallium flux, FluxOR fluorescence; stronger effect = lower value; AID 602410;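 active = B-score under library mean minus 4 SD, starting fluorescence ratio at most library mean plus 5 SD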;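 note: more negative B-score means stronger inhibition of thallium flux through KCNK3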
Target sequence (O14649 whole entry, looked up): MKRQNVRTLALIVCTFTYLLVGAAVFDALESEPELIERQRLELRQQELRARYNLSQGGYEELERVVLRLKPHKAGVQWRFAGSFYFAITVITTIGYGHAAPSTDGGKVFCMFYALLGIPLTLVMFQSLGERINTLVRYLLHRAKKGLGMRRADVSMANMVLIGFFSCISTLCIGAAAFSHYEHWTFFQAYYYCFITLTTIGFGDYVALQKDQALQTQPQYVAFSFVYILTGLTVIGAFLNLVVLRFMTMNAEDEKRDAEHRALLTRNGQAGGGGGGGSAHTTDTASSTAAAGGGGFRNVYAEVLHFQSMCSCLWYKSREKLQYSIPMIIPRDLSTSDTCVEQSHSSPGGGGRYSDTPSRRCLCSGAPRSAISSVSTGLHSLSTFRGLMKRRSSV
KCNK9 inh conf – confirmation of human KCNK9 potassium channel inhibitors; shares compounds with KCNK9 block; HEK293 KCNK9 cells, FluxOR thallium flux fluorescence; inhibition, % at 10 µM; 43% of 4,900 active;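 active = thallium signal inhibited by more than 5 SD of the compound-free buffer control wells, on both duplicate plates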
Kir21 sel – mouse Kir2.1 off-target activity of KCNK9 modulators. shares compounds with KCNK9 block. Kir2.1 cells, FluxOR thallium flux fluorescence. 4% of 4,900 active. inhibition, % at 10 µM;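 active = thallium signal drop more than 5 SD beyond the mean of the no-compound control wells, seen in both duplicate plates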;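 note: signal is fluorescence rise after thallium addition divided by baseline fluorescence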
KCNK9 uninduced – second check of KCNK9 modulator effects in non-induced HEK293 cells | 40% of 4,900 active | inhibition, % at 10 µM | shares compounds with KCNK9 block | FluxOR thallium flux;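 active = thallium signal drop beyond 5 SD of the untreated control mean, on both duplicate plates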
Large screens that a line does not name were inactive (follow-up assays come after a bar, where shown). Sampled rows, rich in hits. Any-hit rate of the full collection: about 4.1%.

S=C(NCc1ccccc1)Nc1ccc2ccccc2c1	none (no result: Cl transport mod)
Cc1cc(C)c(S(=O)(=O)c2ccc(C(C)(C)C)cc2)c(Cl)n1	none (no result: Cl transport mod) | KCNK9 inh conf inactive | Kir21 sel inactive | KCNK9 uninduced inactive
CC(C)(C)c1ccc(C(=O)N2CCCC2c2cccs2)cc1 (stereo not drawn)	none (no result: Cl transport mod) | KCNK9 inh conf inactive | Kir21 sel inactive | KCNK9 uninduced inactive
CCC(C)n1c(C)cc(=O)n1C(C)CC (stereo not drawn)	none (no result: KCNQ1 act, KCNQ1 inh, hERG rescue, KCNK9 block, Cl transport mod)
COc1ccc(/C=C(/CC(=O)NCc2ccc(Cl)cc2)c2nc3ccccc3s2)cc1	KCNK9 block -19 | KCNK9 inh conf 66% | Kir21 sel inactive | KCNK9 uninduced 46%
Cc1nc(-c2cccc(S(=O)(=O)N3CCCCCC3)c2)cs1	none | KCNK9 inh conf inactive | Kir21 sel inactive | KCNK9 uninduced inactive
CCOC(=O)C1(CCCc2ccccc2)CCN(C(=O)Cc2nonc2C)CC1	none (no result: Cl transport mod) | KCNK9 inh conf inactive | Kir21 sel inactive | KCNK9 uninduced inactive
COC(=O)C1=NN[C@H](C(=O)OC(C)(C)C)[C@H]1c1ccccc1	none
O=c1nc(SCc2c(F)cccc2Cl)nc(-c2ccccc2)[nH]1	none (no result: KCNK3 inh)
COc1ccccc1NS(=O)(=O)c1cccc(C(=O)NNC(=O)c2ccc(=O)[nH]c2)c1	none (no result: KCNQ1 act, KCNQ1 inh, hERG rescue, KCNK9 block, Cl transport mod)
COc1cccc(N/C(N)=N/c2nc(C)cc(=O)[nH]2)c1	none (no result: Cl transport mod)
COc1cccc(N(CC(=O)NCc2ccco2)C(=O)CCC(=O)Nc2nccs2)c1	none
O=C(C1COc2ccccc2O1)N1CCN(Cc2ccc3c(c2)OCO3)CC1 (stereo not drawn)	none
Cc1nnc2n(-c3ccccc3)c(=O)c3c4c(sc3n12)COC(C)(C)C4	none
COC(=O)Nc1ccc(S(=O)(=O)N2CCCC(C(=O)NC3CCCCC3)C2)cc1 (stereo not drawn)	none
O=C(Nc1cc(-c2ccccc2)nn1-c1ccccc1)c1ccccc1F	none (no result: KCNQ1 act, KCNQ1 inh, hERG rescue, KCNK9 block, Cl transport mod)
COc1ccccc1CNS(=O)(=O)c1ccc(-c2cc(C)no2)cc1	none (no result: Cl transport mod)
CC(c1ccco1)N(C(=O)CSc1ccc(Br)cc1)c1ccccn1 (stereo not drawn)	KCNK9 block -8.9, KCNK3 inh -9.8 | KCNK9 inh conf inactive | Kir21 sel 37% | KCNK9 uninduced 38%
Cc1cccc(NCN2C(=O)c3ccncc3C2=O)n1	none | KCNK9 inh conf inactive | Kir21 sel inactive | KCNK9 uninduced inactive
COc1ccc(OC)c(NC(=O)COc2ccc(Br)cc2)c1	none (no result: Cl transport mod)
COc1ccc(N2C(=O)/C(=C\c3ccco3)N=C2SCC(=O)NC(C)(C)C)cc1Cl	KCNK9 block -9.1 | KCNK9 inh conf 44% | Kir21 sel inactive | KCNK9 uninduced 33%
O=C(c1cccc(S(=O)(=O)N2CCc3ccccc32)c1)N1CCN(c2ccccn2)CC1	KCNK9 block -10 | KCNK9 inh conf 36% | Kir21 sel inactive | KCNK9 uninduced inactive
Cc1cccc(N2CCN(S(=O)(=O)c3ccc4c(c3)CCCN4C(=O)C3CCC3)CC2)c1C	none (no result: Cl transport mod) | KCNK9 inh conf inactive | Kir21 sel inactive | KCNK9 uninduced inactive
Cc1ccc(C(=O)NCCc2cccc(Cl)c2)cc1[N+](=O)[O-]	none | KCNK9 inh conf inactive | Kir21 sel inactive | KCNK9 uninduced inactive
O=C(NCc1nc2ccccc2[nH]1)C1=C[C@H](c2ccc(C(F)(F)F)cc2)C[C@H](OCc2ccc(CO)cc2)O1	none
COc1ccc2cc(C(=O)C3CCCN(C(=O)/C=C/c4ccccn4)C3)ccc2c1 (stereo not drawn)	none | KCNK9 inh conf inactive | Kir21 sel inactive | KCNK9 uninduced inactive
O=C(Nc1cc(Cl)ccc1-n1cncn1)c1ccc(F)c(S(=O)(=O)N2CCOCC2)c1	none (no result: Cl transport mod)
N#Cc1ccc(-c2nc3ccccc3c(=O)n2O)cc1	none (no result: Cl transport mod)
S=C(NCc1ccc2c(c1)OCO2)NC1CCN(Cc2ccccc2)CC1	none (no result: Cl transport mod)
O=C(NCCCN1CCOCC1)c1ccc(S(=O)(=O)Nc2cccc(C(F)(F)F)c2)cc1	none (no result: Cl transport mod)
CCOc1ccc(NC(=O)N2CCC(n3c(=O)[nH]c4ccccc43)CC2)cc1	none
O=C(c1cc2cc([N+](=O)[O-])ccc2oc1=O)n1cccn1	none
Cc1cc(C)cc(NC(=O)c2cc(C)n(Cc3cccs3)c2C)c1	none
CCC(C)NC(=O)COc1ccccc1[N+](=O)[O-] (stereo not drawn)	none
Cc1cc(C)c(C#N)c(OCC(=O)Nc2ccccc2)n1	none (no result: Cl transport mod)
COCCn1c(SCC(=O)N2CCc3ccccc3C2)nc2cc(Cl)ccc2c1=O	none
O=C(Oc1ccc(C(=S)N2CCOCC2)cc1Cl)c1ccccc1F	none (no result: Cl transport mod)
CCCCCCCCN1[C@@H](CC(=O)OC)c2cc(F)ccc2S1(=O)=O	none (no result: Cl transport mod)
CCc1ccc(NC(=O)C2CCN(S(=O)(=O)c3ccc4c(c3)NC(=O)C(C)S4)CC2)cc1 (stereo not drawn)	none (no result: Cl transport mod)
Cc1nc2c(cc1NC(=O)c1ccccc1)nc(C)n2Cc1ccccc1	none (no result: Cl transport mod)
CC(c1ccccc1)n1c(SCC(=O)N2CC(=O)Nc3ccccc32)nc2ccccc2c1=O (stereo not drawn)	KCNK9 block -9.02 | KCNK9 inh conf 36.5% | Kir21 sel inactive | KCNK9 uninduced inactive
CCOCCOC(=O)COC(=O)c1ccccc1NC(=O)c1ccccc1	none | KCNK9 inh conf inactive | Kir21 sel inactive | KCNK9 uninduced inactive
CC(C)NC(=O)c1cc2cc(Br)ccc2oc1=O	none (no result: Cl transport mod)
NS(=O)(=O)c1ccc(CCn2c(=S)[nH]c3ccccc3c2=O)cc1	none
Cc1ccc(N2C(=O)c3ccc(C(=O)O)cc3C2=O)c(C)c1	none
N#Cc1ccsc1NC(=O)CCc1ccccc1	none
O=C(NC1CCCC1)C(c1cccnc1)N(C(=O)c1csnn1)c1ccccc1Cl (stereo not drawn)	none (no result: Cl transport mod)
CCN1CCN(C(c2cccnc2)c2c(NC(=O)c3ccco3)sc(C)c2C)CC1 (stereo not drawn)	none (no result: KCNQ1 act, KCNQ1 inh, hERG rescue, KCNK9 block, Cl transport mod)
CO/N=C(\c1nonc1N)N1CCN(c2ccc(Cl)cc2[N+](=O)[O-])CC1	KCNK9 block -8.3 | KCNK9 inh conf 32% | Kir21 sel inactive | KCNK9 uninduced 39%
